From ChEMBL document CHEMBL4513216, “Probing the Open Global Health Chemical Diversity Library for Multistage-Active Starting Points for Next-Generation Antimalarials” (ACS Infect Dis, 2020)

Assay: Toxicity liver stage against HepG2, at 10uM
Assay type: cell-based
Design: test concentration 10 uM, cell line HepG2-A16-CD81EGFP
Conditions: human, HepG2-A16-CD81EGFP cells; read-out: INHIBITION
In short: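 Uninfected HepG2-A16-CD81EGFP cells, 3 × 10^3 per well, 1536-well, plated on prespotted compound at 10 μM final, parasite-free screening media added to match infected plates; puromycin 10 μM positive, DMSO 0.5% negative; run in parallel with 48 h PbLuc assay at 37 °C, 5% CO2; viability by CellTiter-Glo luminescence, normalized to controls.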

SMILES | cytotoxicity at 10 µM [%]
CC(C)CNC(=O)C1CC(=O)N(c2n[nH]c3ccccc23)C1 (configuration not stated) | -11.6
Cc1nccn1CCCn1cncc1-c1ccc2c(c1)CCCN2C | -4.7
CCc1nc(CN2CCN(c3ncnc4cc(F)ccc34)CC2)no1 | 41.5
COc1ccc(S(=O)(=O)NCCCc2ccc(N(C)C)cc2)cc1Cl | -0.399
O=C(C1CC(=O)N(c2ccccc2Br)C1)N1CCCCCC1 (configuration not stated) | 8.52
COc1ccc(SCC2CNc3nc4ccccc4c(=O)n32)cc1 (configuration not stated) | 7.69
CC(C)Oc1ccc(C(=O)NCc2ccc3c(c2)CCCN3C)cn1 | -6.63
O=C(Cc1ccccc1)N1CCn2cc(Cn3cncn3)nc2C1 | -137
CCN(Cc1ccc(C)o1)C(=O)C(C)n1ccnc1C(C)C (configuration not stated) | 7.66
Cc1cc(S(C)(=O)=O)c(C)c(S(=O)(=O)NCC2CCCO2)c1 (configuration not stated) | -8.02
O=C(c1ccc2c(c1)COC2)N1CCC(Nc2ccccc2)CC1 | -7.54
CS(=O)(=O)NC(=O)c1nnn(-c2ccccc2)c1C1CC1 | -7.09
CC(Cn1ccnc1)NC(=O)N(C)Cc1ccsc1 (configuration not stated) | 2.69
O=C1NCCC12CN(CC1CC1)CC21CCNCC1 (configuration not stated) | -5.31
O=S(=O)(c1cncc(F)c1)N1CCC2(CCCCC2)C1 | -4.61
CN(Cc1ccccc1)c1ncccc1CNC1CCCC1 | -8.8
Cc1csc2c(C3CCN(CCCOc4ccccc4)CC3)nc(C)n12 | 1.63
CC(C)N(C)S(=O)(=O)N1CCCC1C(=O)N1CCSCC1 (configuration not stated) | -16.5
Cc1cccc(CNC2CCCc3c2cnn3Cc2ccccc2)c1 (configuration not stated) | -16.6
O=c1ccc(-c2cccs2)nn1CN1CCOCC1 | 5.68
O=S(=O)(NCC1CCN(c2ccccn2)CC1)c1ccccc1F | -0.549
CC(C)C1CN(S(=O)(=O)N(C)C)CCCN1Cc1ccc(F)cc1 (configuration not stated) | 5.17
CC(C)c1n[nH]c(C2CN(C(=O)c3cc(C4CC4)[nH]n3)CCO2)n1 (configuration not stated) | -5.95

SMILES | cytotoxicity at 10 µM [%]
COc1ccccc1S(=O)(=O)NCC(c1cccn1C)N(C)C (configuration not stated) | 1.51
CNC(=O)COc1cccc(CNC(=O)c2c(C)noc2C(C)C)c1 | -2.8
CC(C)Oc1ncccc1CNC(=O)c1cc(C2CC2)on1 | -17.7
Cc1cccc(NC(=O)C2CSc3ncc(C)c(=O)n3C2)n1 (configuration not stated) | 0.0115
Cc1nc(CN2CCN(C(=O)c3c(C)noc3C)CC2)cs1 | -23.2
Cc1nn(C)c(C)c1NC(=O)CNC(c1ccccc1)C1CCCC1 (configuration not stated) | -0.0764
CC(NC(=O)c1csnn1)c1ccc(OCC2CC2)c(F)c1 (configuration not stated) | -1
O=C([C@H]1C[C@@H]2[C@@H](C1)OCCN2CC1CC1)N1CCCC1 | -2.2
CC(=O)NCC(=O)N1CCC2(CC1)NC(=O)CC2c1cccnc1 (configuration not stated) | -72.5
Cc1cccc(C2CC(=O)Nc3c2c(=O)[nH]n3C(C)C)c1 (configuration not stated) | -3.33
COCCNC(=O)c1nc(-c2cn(C)cn2)n2ccccc12 | -104
CC(C)Cn1cc(NCc2cscn2)cn1 | 3.86
Cc1cnn(-c2cccc(N3CCCCC3)n2)c1 | 0.247
CN(C)c1ccc(C(O)CNC(=O)NCCCc2ccccc2)cc1 (configuration not stated) | -10
COc1ncccc1CN1Cc2nccn2CC(CN2CCCC2)C1 (configuration not stated) | -103
O=C(CN(Cc1cccs1)C1CCS(=O)(=O)C1)NC1CCCCC1 (configuration not stated) | -7.53
CC(Cc1ccco1)NC(=O)Nc1cccnc1 (configuration not stated) | -6.78
COc1ccccc1OC1(C(=O)O)CCN(c2nc(C)cnc2C)CC1 | -13.6
O=C(Cc1cccs1)N1Cc2nc(CN3CCCC3)oc2C1 | -2.87
COc1cc(C(=O)NCc2cc(N3CCOCC3)ncn2)ccn1 | -10.8
Cc1cnn(CCNCC(O)COc2c(Cl)cccc2Cl)c1 (configuration not stated) | -5.4
CCc1ncc2c(n1)CN(C(C)C(=O)Nc1ccc(Cl)cn1)CC2 (configuration not stated) | -0.915
Cc1cccnc1C(Nc1nccc(C2CCCC2)n1)C1CC1 (configuration not stated) | -121

SMILES | cytotoxicity at 10 µM [%]
CCC(C)NC(=O)CS(=O)(=O)Cc1nc(-c2cccs2)no1 (configuration not stated) | 2.04
CCn1ccnc1CN1CCN(CC(O)Cn2cccn2)CC1 (configuration not stated) | -5.97
CC(C)CN1CCc2[nH]cnc2C12CCN(C(=O)c1cccnc1)CC2 | 23.4
CC(C)C1SCC(=O)Nc2c1cnn2-c1ccc(Cl)cc1F (configuration not stated) | 17.2
CC(C)c1nnc(CN2CCCc3ccc(S(N)(=O)=O)cc32)o1 | -1.08
O=c1cc2c(nn1CN1CCN(c3ccccc3)CC1)CCCC2 | -9.58
CC(C)N1CCc2c(CNC(=O)c3nccn3C)cncc2C1 | -106
CN(C)C(=O)CO[C@H]1CO[C@@]2(CCN(Cc3ccsc3)C2)C1 | -111
CCN1CCN(C(=O)CCc2c(C)noc2Cl)CC1 | -4.37
CN1CCC(CCNC(=O)c2ccc(N(C)S(C)(=O)=O)cc2Cl)CC1 | -10.1
COc1ccc(N2CCN(C(=O)C(C)n3cc(Br)cn3)CC2)cc1 (configuration not stated) | 11.4
O=C(NCc1ccccc1)N1C[C@H]2CCN[C@H]2C1 | -5.54
Cc1ccc(C(=O)O)cc1S(=O)(=O)N(C)c1cccc(C#N)c1 | 10.6
O=C(CNC(=O)C1CC1)NCCOc1cccc(Cl)c1Cl | 5.04
COc1cc(Cl)c(C)cc1NC(=O)CCNc1ccc(C#N)cn1 | 0.423
OCCN1CCCCC1c1cc[nH]n1 (configuration not stated) | -1.71
O=C(COc1ccc(-n2cccn2)nn1)N1CCCC1 | 1.43
COCCC(=O)N1CCC2(CN(Cc3cccc(F)c3)C2)C1 | -74
CN(C)c1cc(C2CCCN(C(=O)Cn3cc(Cl)cn3)C2)ccn1 (configuration not stated) | -23.2
c1cc(NC2CC3(CCN(Cc4cscn4)C3)C2)ncn1 (configuration not stated) | -2.28
c1ccc(-c2nn3c(CN4CCOCC4)nnc3s2)nc1 | 9.9
O=C(COCC(=O)N(c1ccccc1)c1ccccc1)N1CCCCC1 | 2.33
CC(C)c1noc(C2CCCN2C(=O)CN2CCc3ccccc32)n1 (configuration not stated) | -8.76

SMILES | cytotoxicity at 10 µM [%]
COc1cccc(CC(=O)NC(C)c2nc3cccnc3n2C(C)C)c1 (configuration not stated) | -22.6
Oc1nnc(-c2cccs2)c2sc(N3CCCC3)nc12 | -2.73
CN(C)C(=O)c1ccc(C2CCCN2C(=O)c2ccccc2N(C)C)s1 (configuration not stated) | 18.5
Cc1ccc(N2CCCC(NCc3ccc(Cl)o3)C2)nn1 (configuration not stated) | -6.83
CN1C(=O)c2ccc(C(=O)N(Cc3cnn(C)c3)C3CC3)cc2C1=O | 5.68
COCCc1ncc(CN2CCC3(CCCN(CC4CC4)C3)C2)cn1 (configuration not stated) | -4.07
Cc1cc(C)n(CC2CCCN2C(=O)c2c(C)noc2C)n1 (configuration not stated) | -13.8
Cc1cnn(-c2ccc(S(=O)(=O)N(C)CC(C)(CO)CO)cc2F)c1 | 12.5
Cc1nc[nH]c1-c1nnc(SCC(=O)O)n1-c1ccccc1C(F)(F)F | 0.0448
CCN(CC)C(=O)C1CCN(C(=O)Nc2cccnc2OC)CC1 | 19
OC(COCc1ccccc1)CN1CCC(c2ccn[nH]2)CC1 (configuration not stated) | -13.6
COCCn1ccc(NC(=O)Nc2ccc(C)cc2)n1 | 2.19
NC(=O)[C@@H]1Cc2ccccc2CN1CCC(=O)N1CCOCC1 | -5.82
COc1cccc(Cn2cc(N3C(=O)[C@H]4CCCC[C@H]4C3=O)cn2)c1 | -11.9
CC(C)NC(=O)c1sccc1N(C)S(=O)(=O)c1ccc(Cl)cc1 | 9.22
COCC(=O)Nc1ccnc(OCCN(C)C)c1 | -7.67
Clc1cccc(C(CNCc2cccnc2)N2CCOCC2)c1 (configuration not stated) | -4.45
Cc1ccccc1C1(C(=O)NCCN(C(C)C)C(C)C)CCOCC1 | -6.51
CCN(CC)c1ncccc1CNC(=O)c1cnn(CC)c1 | -8.2
COc1ccc(C(C)NC(=O)Cn2ccc(=O)n(C)c2=O)cc1OC (configuration not stated) | -9.09
c1coc(-c2nnc(CN(Cc3cccs3)CC3CCCO3)o2)c1 (configuration not stated) | 5.79
COc1cc(N2CCC3(CC2)CC(N2CCN(C)CC2)CO3)ncn1 (configuration not stated) | -9.11
O=C1NCCCc2[nH]c(-c3nc(C4CCCCC4)no3)nc21 | -0.627

SMILES | cytotoxicity at 10 µM [%]
Brc1ccc(CN2CCC(NCc3ncc[nH]3)CC2)cc1 | 14.8
O=C(Nc1ccc(F)cc1)N1CCN(Cc2noc(C3CC3)n2)CC1 | -18.1
O=C1NCC2(CCCN(C(=O)c3c[nH]nc3C3CCCCC3)C2)O1 (configuration not stated) | 8.72
Cc1cc(C[S+]([O-])CC(=O)NCC(C)C)no1 (configuration not stated) | -4.17
COc1ccc(CNC2CCC3(CCC(=O)N3)CC2)cc1 (configuration not stated) | 3.59
CCOCCC(=O)NC1(c2cccc(Br)c2)CC1 | 7.53
COc1ccccc1CN1C(=O)O[C@@H]2CN(c3nc(C)cnc3C)C[C@@H]21 | 1.06
Cc1cccc(CN2CCc3ncnc(N4CCCC4)c3CC2)n1 | -145
CN(CC(=O)N1CCCC1)C(=O)Cc1csc(-c2ncccn2)n1 | -9.51
CCOc1cccc(CNC(=O)c2cnn(CC)c2C(F)(F)F)c1 | 11.7
CCOCCCNC(=O)c1cccn1Cc1cccnc1 | -43.8
CC(=O)N1CCCC(c2nccnc2Nc2nc(C)cc(C)n2)C1 (configuration not stated) | 1.43
CCOC(C)c1noc(CN2CCN(CC3CCCC3)CC2)n1 (configuration not stated) | -13.2
NC(=O)C1(c2cnccn2)CCCN1Cc1cccc(Cl)c1 (configuration not stated) | -2.5
Cc1cc(C(=O)NCc2ccc(F)cc2)c2c(C3CCCN3)noc2n1 (configuration not stated) | 7.16
CO[C@H]1CCN(c2ncccn2)[C@H]1Cc1ccccc1 | -12.9
Cc1cc2n(n1)CC(CNCc1cnn(-c3ccccc3)c1)CN2 (configuration not stated) | -9.01
CNc1cncc(C2CCCN2S(=O)(=O)c2cccc(F)c2)n1 (configuration not stated) | -15.3
Cc1nn(C)cc1C(=O)N1CCCn2nc(CN3CC[C@H](F)C3)cc2C1 | -7.88
Cc1cccc2nc(C(=O)N3CCCC[C@]4(C)NC(=O)CCC[C@H]34)cn12 | -1.85
